According to ChEMBL document CHEMBL2203273, “Prostratin and 12-O-tetradecanoylphorbol 13-acetate are potent and selective inhibitors of Chikungunya virus replication” (J Nat Prod, 2012):

Experiments:
Semliki Forest virus = experiment: Antiviral activity against Semliki forest virus infected in african green monkey Vero cells assessed as inhibition of virus-induced cytopathic effect incubated for 6 to 7 days by MTS assay; format: functional, organism-based
Procedure, shortened: (§1)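 Serial dilutions in MEM Rega3 with 2% FCS, L-glutamine and bicarbonate, added with 4× virus dilution and Vero cells (25 000 cells/well, subcultured 1:4, grown 7 days). Incubated 6−7 days, 37 °C, 5% CO2. Read-out is 5% MTS for 1.5 h, absorbance 498 nm. Data are percent of controls, EC50 from dose–response curves. Wells with >50% protection checked microscopically for CPE or altered morphology. Multiple independent experiments.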

[1] = Selectivity index, ratio of CC50 for african green monkey Vero cells to EC50 for Chikungunya virus 899; format: toxicity, cell-based; conditions: read-out: Ratio CC50/EC50
Sindbis virus = experiment: Antiviral activity against Sindbis virus HRsp infected in african green monkey Vero cells assessed as inhibition of virus-induced cytopathic effect incubated for 6 to 7 days by MTS assay; format: functional, organism-based; procedure, shortened: as §1
Chikungunya virus = experiment: Antiviral activity against Chikungunya virus 899 infected in african green monkey Vero cells assessed as inhibition of virus-induced cytopathic effect incubated for 6 to 7 days by MTS assay; format: functional, cell-based; conditions: Chikungunya virus, 899, Vero; procedure, shortened: as §1
[2] = Cytotoxicity against african green monkey Vero cells by MTS assay; format: cell-based; conditions: chlorocebus sabaeus
Procedure, shortened: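 Vero cells (25 000/well) with serial compound dilutions in MEM Rega3 with 2% FCS, no virus, for 6−7 days at 37 °C, 5% CO2. Overall metabolism read by 5% MTS for 1.5 h, absorbance 498 nm. Uninfected control OD 0.6−0.8. CC50 is the concentration inhibiting metabolism by 50%, from dose–response curves. Multiple independent experiments.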

CC(=O)O[C@@]12C[C@@H](C)[C@@]3(O)[C@@H](C=C(CO)C[C@]4(O)C(=O)C(C)=C[C@@H]34)[C@@H]1C2(C)C [PROSTRATIN]
EC50 (Semliki Forest virus): > 256 µM | selectivity ratio [1]: 30.3 | EC50 (Sindbis virus): > 256 µM | EC50 (Chikungunya virus): 2.6 µM | CC50 [2]: 79 µM

CCCCCCCCCCCC(=O)O[C@@H]1[C@@H](C)[C@@]2(O)[C@@H](C(=O)C(CO)=C[C@]3(O)C(=O)C(C)=C[C@@H]23)[C@@H]2C(C)(C)[C@]12OC(C)=O [TRIGOWIIN A]
selectivity ratio [1]: > 2.3 | EC50 (Chikungunya virus): 43.5 µM | CC50 [2]: > 100 µM

CCCCCCCCCCCCCC(=O)O[C@@H]1[C@@H](C)[C@@]2(O)[C@@H](C=C(CO)C[C@]3(O)C(=O)C(C)=C[C@@H]23)[C@@H]2C(C)(C)[C@]12OC(C)=O [PHORBOL MYRISTATE ACETATE]
EC50 (Semliki Forest virus): > 162 µM | selectivity ratio [1]: 1960 | EC50 (Sindbis virus): 2.2 µM | EC50 (Chikungunya virus): 0.0029 µM | CC50 [2]: 5.7 µM

CCN(CC)CCCC(C)Nc1ccnc2cc(Cl)ccc12 (stereo not given) [CHLOROQUINE]
EC50 (Semliki Forest virus): 14 µM | EC50 (Sindbis virus): 11 µM | EC50 (Chikungunya virus): 11 µM | CC50 [2]: 89 µM

CC1=C[C@H]2[C@@]3(O)[C@H](C)[C@@H](O)[C@]4(O)[C@H]([C@@H]3C=C(CO)C[C@]2(O)C1=O)C4(C)C [PHORBOL]
EC50 (Semliki Forest virus): > 274 µM | selectivity ratio [1]: > 1 | EC50 (Sindbis virus): > 274 µM | EC50 (Chikungunya virus): > 343 µM | CC50 [2]: > 343 µM

CCCCCCCCCCCCCC(=O)O[C@@H]1[C@@H](C)[C@@]2(O)[C@@H](C=C(CO)C[C@@]3(O)C(=O)C(C)=C[C@@H]23)[C@@H]2C(C)(C)[C@]12OC(C)=O
selectivity ratio [1]: 1.9 | EC50 (Chikungunya virus): 2.8 µM | CC50 [2]: 5.3 µM
